# Assay outcomes (PubChem)
# An excerpt weighted towards active compounds, which were near 3.6% of everything screened.
# GRIN3A LBD mod – binders of NR3A ligand-binding domain, primary screen, biophysical, differential scanning fluorimetry, uHTS | actives 2.5% (n = 340,000) | Tm shift relative to glycine control, % at 25 µM | NR3A LBD differential scanning fluorimetry, Tm shift; 0% = protein alone, 100% = glycine-bound protein | Glutamate receptor ionotropic, NMDA 3A (GRIN3A) ligand-binding domain;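 active means melting temperature shift of at least 10% of the positive control shift, at one fixed dose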
# NadD inh – inhibitors of S. aureus NadD, primary screen, biochemical, colorimetric, uHTS. Nicotinate-nucleotide adenylyltransferase NadD (Staphylococcus aureus N315). purified NadD enzyme, colorimetric absorbance read-out. inhibition, % at 20 µM. actives 0.78% (n = 360,000). AID 602399, 2012; in the data active means inhibition above about 26%
# ATG4B inh – ATG4B protease inhibitors, primary screen, biochemical, fluorescence, uHTS; Cysteine protease ATG4B (Homo sapiens), Q9Y4P1; ATG4B cleavage of LC3-PLA2, NBD-HPC fluorescence, 1 h; inhibition, % at 8.33 µM; actives 0.51% (n = 340,000); in the data active means inhibition above about 40%
# UCH37 inh – inhibitors of human UCH37 deubiquitinase, primary screen, biochemical, Ub-AMC cleavage, fluorescence | Ubiquitin carboxyl-terminal hydrolase isozyme L5 (Homo sapiens), Q9Y5K5 | purified proteasome/UCH37 | inhibition, % (no concentration beside the values) | actives 0.33% (n = 330,000);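 active means mean inhibition over replicate wells above about 20%, limit read from the data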;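 further: 0% = compound-free wells with enzyme and 100% = wells lacking proteasome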
# Target sequence (Q9Y5K5 whole entry, looked up): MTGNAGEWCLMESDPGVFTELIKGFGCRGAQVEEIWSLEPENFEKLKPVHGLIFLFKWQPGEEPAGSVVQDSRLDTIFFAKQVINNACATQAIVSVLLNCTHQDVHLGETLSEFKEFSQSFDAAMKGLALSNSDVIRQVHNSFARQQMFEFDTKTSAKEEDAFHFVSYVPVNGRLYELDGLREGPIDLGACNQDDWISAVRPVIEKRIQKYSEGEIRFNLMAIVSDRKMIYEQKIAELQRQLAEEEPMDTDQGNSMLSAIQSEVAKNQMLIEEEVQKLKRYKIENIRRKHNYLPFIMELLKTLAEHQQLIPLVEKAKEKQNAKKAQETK
#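 Material: human UCH37 enzyme supplied as purified proteasome complex / Amount: 0.15 nM proteasome as dispensed / Buffer or medium: pH 7.4 Tris-HCl (50 mM) with ovalbumin, ATP-MgCl2, DTT / Times: preincubation 30 min, reaction 25 min, room temperature / Technique: AMC fluorescence from Ub-AMC cleavage, excitation 355 nm, emission 460 nm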
# SENP1 inh – human SENP1 catalytic domain inhibitors, primary screen, biochemical, FRET, uHTS; recombinant SENP1 catalytic domain, CyPet-SUMO1-YPet FRET cleavage; inhibition, % at 10 µM; actives 0.21% (n = 360,000);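 active means inhibition at least 30% at 10 µM, raw YFP signal under a set limit, fluorescence ratio 0.5 to 1.5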;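 further: 0% = enzyme with DMSO and 100% = no enzyme wells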
# Target sequence (Q9P0U3 419-644 limits assumed): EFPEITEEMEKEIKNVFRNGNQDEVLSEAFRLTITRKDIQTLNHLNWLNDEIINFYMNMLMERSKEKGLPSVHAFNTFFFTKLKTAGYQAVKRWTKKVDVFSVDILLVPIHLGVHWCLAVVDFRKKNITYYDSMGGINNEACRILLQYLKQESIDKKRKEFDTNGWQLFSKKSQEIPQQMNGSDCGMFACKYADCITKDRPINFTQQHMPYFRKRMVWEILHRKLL
#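 Test system: human SENP1 catalytic domain; medium: Tris pH 8 buffer plus EDTA, NaCl, BME, BSA, NP40, catalase; incubation: 50 min reaction at room temperature; technique: FRET, CFP and YFP emission; controls: no-enzyme low control and enzyme-plus-DMSO high control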
# Starred values were filed as active, the others as inactive; . = not tested or not shown.
SMILES,GRIN3A LBD mod,NadD inh,ATG4B inh,UCH37 inh,SENP1 inh
Cc1ccc(C(=O)Nc2nnc(S(=O)(=O)N3CCOCC3)s2)cc1,-20,-3,-2,0,3
COc1cccc(C(=O)C(C#N)=NNc2cccc(-c3ccnc(C)n3)c2)c1,.,.,.,10,.
CC(=O)Nc1ccc(NC(=O)CC(C)=NNC(=O)C(=O)Nc2ccc(C)c(Cl)c2)cc1,.,.,.,2,.
O=C(Nc1cccc(Cl)c1)Nc1cc(S(=O)(=O)N2CCCCC2)ccc1Cl,11*,3,1,1,1
FC(F)Oc1ccc(NC(=S)Nc2ccc3cn[nH]c3c2)cc1,17*,-4,-11,-3,-4
O=C(CC1S/C(=N/N=Cc2ccco2)NC1=O)Nc1ccccc1 (stereo not given),.,.,.,6,.
COC(=O)c1[nH]c2ccccc2c1NC(=O)Oc1ccccc1,17*,6,2,-20,6
COc1ccccc1NC(=O)COC(=O)c1cc2ccccc2cc1O,0,0,0,0,2
CC(=O)NC(=O)Nc1sc(=S)n(C)c1C,-1,1,3,9,0
CC(=NNc1ccc(S(=O)(=O)N2CCCCC2)cn1)c1cccc(Br)c1,.,.,.,3,.
CN(C)S(=O)(=O)c1ccc(-c2csc(N/N=C/c3ccco3)n2)cc1,-3,2,-2,.,11
Cn1c(SCC(=O)N2CCN(c3ccccc3)CC2)nnc1-c1ccncc1,11*,-1,0,3,2
CCOC(=O)c1c(NC(=O)C(=O)N/N=C/c2ccc(OCC)cc2)sc2c1CCCCC2,-1,27,0,.,-9
O=C(NN=Cc1ccncc1)c1ccccc1,.,.,.,31*,.
O=C(NC(=S)NNC(=O)c1ccccc1O)c1ccco1,-10,-1,-3,10,1
Cc1ccc(Sc2ncccc2C=NO)cc1,.,.,.,-2,.
Clc1ccccc1OCc1nc(-c2ccccn2)no1,11*,-1,-2,3,1
COc1ccc(NC(=S)N(Cc2ccc(C(=O)O)cc2)Cc2ccc(OC)c(OC)c2)cc1,2,-1,-6,.,2
CC1CCN(S(=O)(=O)c2nnc(NC(=O)c3cccc([N+](=O)[O-])c3)s2)CC1,11*,16,11,.,1
COc1ccccc1/C=C/C=NNC(=O)Cc1cccs1,.,.,.,3,.
Cc1ccc(Nc2nc(C)nc3c2oc2ccccc23)cc1,-3,-5,21,-69,3
Cc1occc1C(=O)Nc1ccc2c(c1)CCC2,11*,2,-2,7,-2
COc1cccc(C2Nc3cc(Cl)c(S(N)(=O)=O)cc3S(=O)(=O)N2)c1 (stereo not given),11*,-2,3,1,-1
Cn1c(SCC(=O)Nc2cccc(F)c2)nc2c([nH]c3ccccc32)c1=O,29*,5,6,-13,-2
CC(/C=C/c1ccccc1)=NNC(=O)CSc1ccccn1,.,.,.,7,.
SMILES,GRIN3A LBD mod,NadD inh,ATG4B inh,UCH37 inh,SENP1 inh
O=C(Nc1ccc2c(c1)Cc1cc([N+](=O)[O-])ccc1-2)C(F)(F)F,0,3,-7,-1,-6
C=CCNC(=S)NNC(=O)C(CC(C)C)CC(C)O (stereo not given),-1,-1,-10,1,4
COc1c([N+](=O)[O-])c(=O)oc2ccccc12,13*,0,-9,6,0
Cc1cccc(-c2nnc(NC(=O)c3ccco3)s2)c1,24*,-6,3,2,2
Clc1cccc(-c2ccc(C3Nc4cccc5cccc(c45)N3)o2)c1,4,52*,-13,.,-2
Cc1[nH]c2ccccc2c1/C=N/NC(=O)c1cc(-c2cccs2)[nH]n1,21*,9,-22,.,-5
O=C(CSc1nc(=O)[nH]c2c1CCCC2)Nc1cc(C(F)(F)F)cc(C(F)(F)F)c1,10*,19,-6,2,-1
Cc1cc(N/N=C/c2c(O)ccc3ccccc23)nc(-c2ccccc2O)n1,14*,19,24,.,-10
COC(=O)CCC(=O)OC1(C)C(=O)C=C2C=C(c3ccsc3)OC=C2C1=O (stereo not given),-9,35*,36,0,14
COC(=O)c1cccc(NC(=S)Nc2ccc(Cl)c(Cl)c2)c1,23*,0,3,4,3
CCCCNC(=O)c1sc(=S)n(-c2ccccc2OC)c1N,-1,-8,-10,7,0
CCC(=O)Nc1ccc(NC(=S)NC(=O)/C=C/c2ccccc2)cc1,15*,-10,5,11,1
Cc1cccc(NC(=O)c2ccc(S(=O)(=O)N3CCCCC3)cc2)n1,0,-2,-1,5,0
COc1ccc(Nc2nc(-c3ccccc3)nc3ccccc23)c(OC)c1,-2,0,-12,-31,-3
CCc1nc(Nc2cccc(F)c2)c2oc3ccccc3c2n1,12*,-8,17,-39,0
CCCOc1cccc(C(=O)NN=Cc2coc3ccccc3c2=O)c1,.,.,.,-34,.
O=C(O)c1ccc(NN=Cc2cccc3cccnc23)cc1,.,.,.,12,.
CC1=CC(C)C(COC(=O)CN2CCCCC2)C(C)C1 (stereo not given),11*,-1,-7,3,0
COc1cc2c(=O)c(-c3ccc(O)cc3)coc2cc1OC1OC(CO)C(O)C(O)C1O (stereo not given),2,2,-4,3,0
Oc1ccc(Nc2ncnc3c2oc2ccccc23)cc1,16*,-2,-1,.,3
ON=Cc1cc(Br)ccc1OCc1cccc(F)c1,.,.,.,3,.
COc1cc(/C=C2/SC(=S)N(c3c(C)n(C)n(-c4ccccc4)c3=O)C2=O)ccc1O,1,9,11,11,46*
COc1ccc(NCC(=O)NN=C/C=C/c2ccccc2[N+](=O)[O-])cc1,.,.,.,6,.
CCOC(=O)c1sc2ccccc2c1OC(=O)c1ccccc1,14*,3,11,3,3
Cc1ccc(NC(=O)CSc2n[nH]c(C)c2[N+](=O)[O-])cc1C,19*,-6,3,0,0
